The values below come from ChEMBL document CHEMBL3227943, “Synthesis and mutagenicity of 5,11-dimethylchrysene and some methyl-oxidized derivatives of 5-methylchrysene” (J Med Chem, 1979).

Data set [1] relates to Salmonella typhimurium. As to the kind of experiment: Mutagenic activity in Salmonella typhimurium TA 100 at 50 ug by Ames test in absence of Fischer-344 rat liver S9 fraction. The class given is toxicity, organism-based, Salmonella enterica subsp. enterica serovar Typhimurium. The following applies: in vivo.
In data set [2] the test system is Salmonella typhimurium. As to the kind of experiment: Toxicity in Salmonella typhimurium TA 100 at 5 to 100 ug in presence of Fischer-344 rat liver S9 fraction. The class given is organism-based, Salmonella enterica subsp. enterica serovar Typhimurium. In outline:
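Percent survivors were measured with diluted TA100 broth culture under the same S-9 plating conditions as the mutagenicity assay, except that excess histidine was added to the top agar.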

Data set [3] relates to Salmonella typhimurium. As to the kind of experiment: Mutagenic activity in Salmonella typhimurium TA 100 at 5 to 100 ug by Ames test in presence of Fischer-344 rat liver S9 fraction relative to 5-methylchrysene. In general terms: In the Ames test, an excess of revertant colonies over the control signals mutagenicity.
Data set [4] has as its system Salmonella typhimurium. Put plainly: Mutagenic activity in Salmonella typhimurium TA 100 at 5 to 100 ug by Ames test in absence of Fischer-344 rat liver S9 fraction. The class given is toxicity, organism-based, Salmonella enterica subsp. enterica serovar Typhimurium. The note with it: in vivo.
The test system of data set [5] is Salmonella typhimurium. Put plainly: Mutagenic activity in Salmonella typhimurium TA 100 at 5 to 100 ug by Ames test in presence of Fischer-344 rat liver S9 fraction. The class given is toxicity, organism-based, Salmonella enterica subsp. enterica serovar Typhimurium. An outline of the steps:
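TA100 plate-incorporation assay: compound in 50 µL Me₂SO, 0.1 mL overnight broth culture, 200 µL S-9 mix and 2 mL top agar (45 °C), poured on minimal glucose agar. S-9 from Aroclor 1254-induced rats (500 mg/kg, 5 days earlier); mix per mL: 100 µmol K phosphate pH 7.4, 8 µmol MgCl₂, 5 µmol G6P, 4 µmol NADP⁺. His⁺ revertants/plate, mean of four trials.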

Consider `Cc1cc2ccccc2c2ccc3c(c12)C=CC(O)C3O` (stereo not drawn), for which the Activity entry in the data set with Salmonella typhimurium [1] is given as “Toxic”.
For `COC(=O)c1cc2ccccc2c2ccc3c(c12)CCCC3`, the Activity result in the data set on Salmonella typhimurium [2] and in the data set with Salmonella typhimurium [3] was “Non-toxic” each time.
For `O=c1oc2cccc3ccc4c5ccccc5cc1c4c32`, the Activity entry is given as “Non-toxic” in the data set on Salmonella typhimurium [4], “Non-toxic” with Salmonella typhimurium [2] and “Toxic” with Salmonella typhimurium [5].
Regarding `OCc1cc2ccccc2c2ccc3ccccc3c12`, the Activity result in the data set on Salmonella typhimurium [2] and with Salmonella typhimurium [3] was “Non-toxic” in each case.
For the compound `Cc1cc2ccccc2c2c(C)cc3ccccc3c12`, the Activity entry in the data set with Salmonella typhimurium [2] is recorded as “Non-toxic”; in the data set with Salmonella typhimurium [5], “Toxic”.
Turning to `COC(=O)c1cc2ccccc2c2ccc3ccccc3c12`, the Activity result in the data set on Salmonella typhimurium [2] and with Salmonella typhimurium [3] was “Non-toxic” in each case.
On to `OCc1cc2ccccc2c2ccc3c(c12)CCCC3`, for which the Activity result with Salmonella typhimurium [2] and with Salmonella typhimurium [3] was “Non-toxic” each time.
`Cc1cc2ccccc2c2ccc3ccccc3c12`: the Activity entry in the data set with Salmonella typhimurium [2] is listed as “Non-toxic”; in the data set on Salmonella typhimurium [5], “Toxic”.
Regarding `CC(=O)OCc1cc2ccccc2c2ccc3ccccc3c12`, the Activity entry with Salmonella typhimurium [2] and in the data set with Salmonella typhimurium [3] was “Non-toxic” in each case.
